Key:
L02 = test: Cytotoxicity against human L02 cells assessed as effect on cell viability at 40 uM after 24 hrs by MTT assay; assay type: cell-based; conditions: l02, 24 h
In short: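 L-02 cells grown in DMEM with 10% FBS at 37 °C and 5% CO2, seeded at 5 × 10^3 cells/well, then settled over 12 h. Compound in DMSO added at 40 μM final (DMSO below 0.4%) for 24 h. MTT (5 mg/mL stock) added for a further 4 h. Formazan dissolved in DMSO and absorbance read at 570 nm.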

[1] = biological target: Beta-secretase 1 (Homo sapiens) (UniProt P56817); test: Inhibition of BACE1 (unknown origin) at 0.5 uM using BACE1 substrate measured after 2 hrs by FRET assay relative to control
Sequence of Beta-secretase 1 (Homo sapiens) (P56817 whole entry): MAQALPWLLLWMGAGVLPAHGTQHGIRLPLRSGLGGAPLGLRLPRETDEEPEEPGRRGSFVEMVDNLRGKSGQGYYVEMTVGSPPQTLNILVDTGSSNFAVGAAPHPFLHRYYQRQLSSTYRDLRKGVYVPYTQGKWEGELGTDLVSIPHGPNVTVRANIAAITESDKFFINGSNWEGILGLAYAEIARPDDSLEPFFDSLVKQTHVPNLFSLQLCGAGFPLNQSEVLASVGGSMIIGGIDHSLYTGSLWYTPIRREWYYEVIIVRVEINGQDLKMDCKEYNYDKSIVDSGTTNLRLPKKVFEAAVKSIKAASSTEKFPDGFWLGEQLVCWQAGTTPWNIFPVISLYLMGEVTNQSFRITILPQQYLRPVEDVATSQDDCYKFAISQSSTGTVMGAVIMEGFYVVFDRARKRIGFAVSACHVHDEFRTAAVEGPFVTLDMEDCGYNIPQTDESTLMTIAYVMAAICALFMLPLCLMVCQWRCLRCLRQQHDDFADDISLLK

SMILES | Activity (L02) | inhibition [1] [%]
CC(=O)OCCc1c(C)c(O)c2c(c1C)[C@@H](O)C(C)(C)C2 | Non-Toxic | –
Cc1cc2c(c(C)c1CCO)CC(C)(C)C2 | Non-Toxic | –
CC1C(=O)C2=CC(C)(C)C[C@]2(O)[C@@]2(C)C[C@@H](O)C12 (some centres not stated) | Non-Toxic | –
CC1=C2CC[C@]2(C)[C@@H]2C(=CC(C)(C)[C@H]2O)C1=O | Non-Toxic | –
Cc1cc2c(c(C)c1CCO)C(=O)C(C)(C)C2 [PTEROSIN Z] | Non-Toxic | –
CC1=C2[C@H](O)C[C@]2(C)[C@H]2CC(C)(C)C=C2C1=O | Non-Toxic | –
CC1=C2[C@H](O)C[C@]2(C)[C@H]2C[C@](C)(CO)C=C2C1=O | Non-Toxic | –
Cc1ccc2c3c1C(=O)OC[C@@]3(C)[C@H](O)C2(C)C | Non-Toxic | –
CC1=C2OCC[C@]2(C)[C@H]2CC(C)(C)C=C2C1=O | Non-Toxic | –
C[C@@]1(c2cc(-c3cncnc3)c(F)cc2F)CCSC(N)=N1 | – | 38.6
C[C@H]1C(=O)[C@]2(O)CC(C)(C)C[C@@H]2[C@@]2(C)CC[C@@]12O | Non-Toxic | –
CC1=C2[C@H](O)C[C@]2(C)[C@H]2C[C@@](C)(CO)C=C2C1=O | Non-Toxic | –
CC1=C2CC[C@]2(C)[C@H]2C[C@@](C)(CO)C=C2C1=O | Non-Toxic | –
Cc1c(O)c2c(c(C)c1CCO)C(=O)C(C)(C)C2 [ONITIN] | Non-Toxic | –
Cc1c(O)c2c(c(C)c1CCO)C(=O)C(C)(C)[C@@H]2O | Non-Toxic | –
CC1C(=O)C2=CC(C)(C)C[C@]2(O)[C@@]2(C)CCC12 (some centres not stated) | Non-Toxic | –
CC1=C2CC[C@]2(C)[C@]2(O)C(=CC(C)(C)[C@H]2O)C1=O | Non-Toxic | –

Reference: ChEMBL document CHEMBL4145578, “Protoilludane, Illudalane, and Botryane Sesquiterpenoids from the Endophytic Fungus Phomopsis sp. TJ507A” (J Nat Prod, 2018)
